This note sets out measurements from ChEMBL document CHEMBL1153494, “Design, synthesis, enzyme inhibition, and tumor cell growth inhibition of 2-anilinobenzamide derivatives as SIRT1 inhibitors” (Bioorg Med Chem, 2009).

The target in assay [1] is T1, NAD-dependent protein deacetylase sirtuin-1 (Homo sapiens, UniProt Q96EB6).
T1 sequence (Q96EB6 whole entry): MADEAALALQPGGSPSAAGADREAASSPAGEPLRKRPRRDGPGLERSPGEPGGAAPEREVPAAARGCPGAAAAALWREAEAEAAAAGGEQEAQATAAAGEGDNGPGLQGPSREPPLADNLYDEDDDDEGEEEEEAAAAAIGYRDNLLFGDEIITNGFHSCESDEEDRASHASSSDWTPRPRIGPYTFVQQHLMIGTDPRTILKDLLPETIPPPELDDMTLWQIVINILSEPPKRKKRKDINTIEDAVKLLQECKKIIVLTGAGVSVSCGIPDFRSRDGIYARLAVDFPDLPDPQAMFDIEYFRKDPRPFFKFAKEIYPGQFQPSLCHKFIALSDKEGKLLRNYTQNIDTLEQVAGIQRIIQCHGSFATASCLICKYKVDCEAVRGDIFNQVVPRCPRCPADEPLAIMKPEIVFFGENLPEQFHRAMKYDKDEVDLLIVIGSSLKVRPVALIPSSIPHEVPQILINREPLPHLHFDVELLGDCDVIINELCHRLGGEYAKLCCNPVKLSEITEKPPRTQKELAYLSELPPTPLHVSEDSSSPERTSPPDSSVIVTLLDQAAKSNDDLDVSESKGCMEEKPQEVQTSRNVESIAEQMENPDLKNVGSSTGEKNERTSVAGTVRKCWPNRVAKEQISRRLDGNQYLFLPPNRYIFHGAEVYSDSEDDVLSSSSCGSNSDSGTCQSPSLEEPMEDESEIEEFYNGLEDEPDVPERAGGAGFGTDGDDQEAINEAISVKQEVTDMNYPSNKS
Briefly: Inhibition of human recombinant SIRT1 by fluorimetric analysis. Summed up:
(§1)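 Recombinant human SIRT1 was incubated at 37 °C with Fluor de Lys-SIRT1 substrate, NAD⁺ and a range of sample concentrations. After 60 min the reaction was stopped with Fluor de Lys Developer II containing nicotinamide. Fluorescence (ex 360 nm / em 460 nm) was read 45 min later, and % inhibition was taken relative to control wells.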

Assay [2] relates to HCT-116. The assay can be described thus: Growth inhibition of human HCT116 cells at 100 uM after 24 hrs by alamar blue assay. The assay is classed as functional. The conditions noted are these: HCT-116, 72 h, in the assay text read “after 72 hrs” for “after 24 hrs”. The gist of the method:
(§2)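 Cells came from ATCC and were grown with penicillin/streptomycin and FBS: HCT116 in McCoy's 5A, Daudi in RPMI. They were seeded at 5000 cells/well; after 24 h, compounds in medium were added at various concentrations for 72 h at 37 °C, 5% CO₂. AlamarBlue was then added for 3 h, fluorescence read (ex 530 / em 590 nm), and % cell growth calculated.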
On the technique in general: The colour change of resazurin is a common sign of viable cells or microbes.

In assay [3] the test system is HCT-116. Briefly: Growth inhibition of human HCT116 cells after 24 hrs by alamar blue assay. The class given is functional. The settings on record: HCT-116, 72 h, in the assay text read “after 72 hrs” for “after 24 hrs”. Summed up: as §2
Assay [4] deals with Daudi. Briefly: Growth inhibition of human Daudi cells at 100 uM after 24 hrs by alamar blue assay. The class given is functional. The conditions noted are these: 72 h, in the assay text read “after 72 hrs” for “after 24 hrs”. The gist of the method:
as §2

Assay [5] has as its system Daudi. Briefly: Growth inhibition of human Daudi cells after 24 hrs by alamar blue assay. The assay is classed as functional. The conditions noted are these: 72 h, in the assay text read “after 72 hrs” for “after 24 hrs”. Summed up:
as §2

For assay [6], the target named is T1, NAD-dependent protein deacetylase sirtuin-1. The assay can be described thus: Inhibition of human recombinant SIRT1 at 300 uM by fluorimetric analysis. Summed up:
as §1

The IC50 is the concentration that gives 50% inhibition. By inhibition is commonly meant the relative decrease from the control value, in per cent. Usually GI50 stands for the concentration at which growth is held to half of that of the control. Turning to `NC(=O)c1ccccc1Nc1cccc(-c2ccccc2)c1`, the IC50 in assay [1] came to 52 µM. For the same compound, the inhibition at 100 µM in the assay on HCT-116 [2] amounted to 126%; in the assay on Daudi [4], 108%. The GI50 with HCT-116 [3] came to 43 µM; with Daudi [5], 26 µM.

Consider `NC(=O)c1ccccc1Nc1cccc(Oc2ccccc2)c1`, for which the IC50 in assay [1] was found to be 58 µM. Also, the inhibition at 100 µM amounted to 126% with HCT-116 [2] and 103% in the assay with Daudi [4]. Also, the results for the GI50 in the assay on HCT-116 [3] and in the assay on Daudi [5] were 50 µM and 31 µM, respectively.

In the case of `NC(=O)c1ccccc1Nc1cccc(/C=C/C(=O)O)c1`, the IC50 in assay [1] amounted to 58 µM. The inhibition at 100 µM in the assay with HCT-116 [2] and with Daudi [4] was 0% throughout. Moreover, the GI50 in the assay with HCT-116 [3] and in the assay on Daudi [5] was more than 100 µM in each case.

For `NC(=O)c1ccccc1Sc1ccccc1`, the IC50 in assay [1] is 78 µM.

For `COC(=O)/C=C/c1cccc(Nc2ccccc2C(N)=O)c1`, the IC50 in assay [1] was 65 µM.

In the case of `Cc1cccc(Nc2ccccc2C(N)=O)c1`, the IC50 in assay [1] is 68 µM.

Turning to `NC(=O)c1ccccc1Nc1cccc(CO)c1`, the half-maximal inhibitory concentration (IC50) in assay [1] was 60 µM. The inhibition at 100 µM in the assay on HCT-116 [2] came out at 4%; in the assay on Daudi [4] it was 0%. For the same compound, the GI50 in the assay with HCT-116 [3] and in the assay on Daudi [5] was more than 100 µM each time.

Turning to `NC(=O)c1ccccc1Nc1cccc(Sc2ccccc2)c1`, the IC50 in assay [1] was found to be 89 µM.

As for `NC(=O)c1ccccc1Nc1ccc(-c2ccccc2)cc1`, in assay [6], the “inhibition (INH)” value was 36%.

Consider `NC(=O)c1ccccc1Nc1cccc(CCO)c1`, for which the IC50 in assay [1] is 72 µM. Besides, the inhibition at 100 µM in the assay on HCT-116 [2] came to 12%; in the assay with Daudi [4], 6%. Also, the GI50 in the assay on HCT-116 [3] and in the assay with Daudi [5] was more than 100 µM each time.

Turning to `NC(=O)c1ccccc1Nc1ccccc1` [ANILINOBENZAMIDE], in assay [1], the IC50 turned out to be 56 µM. Further, the inhibition at 100 µM in the assay with HCT-116 [2] amounted to 21%; with Daudi [4], 74%. In addition, the GI50 with HCT-116 [3] is more than 100 µM; in the assay on Daudi [5], 77 µM.
